# Results: ChEMBL document CHEMBL4513216, “Probing the Open Global Health Chemical Diversity Library for Multistage-Active Starting Points for Next-Generation Antimalarials” (ACS Infect Dis, 2020)
# Test: Toxicity liver stage against HepG2, at 10uM
# Type: cell-based
# Design: test concentration 10 uM, cell line HepG2-A16-CD81EGFP
# Conditions: human, HepG2-A16-CD81EGFP cells; read-out: INHIBITION
# Outline: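 Uninfected HepG2-A16-CD81EGFP cells, 3 × 10^3 per well, 1536-well, plated on prespotted compound at 10 μM final, parasite-free screening media added to match infected plates; puromycin 10 μM positive, DMSO 0.5% negative; run in parallel with 48 h PbLuc assay at 37 °C, 5% CO2; viability by CellTiter-Glo luminescence, normalized to controls.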
row,Compound,cytotoxicity at 10 µM [%]
1,CCNC(=O)N1C[C@@H]2OCC(=O)N(CC3CC3)[C@@H]2C1,0.434
2,CCCSc1ncccc1C(=O)NCc1ccc(S(N)(=O)=O)cc1,6.02
3,O=C(CCc1nc2cc(Br)cnc2[nH]1)NCCCn1ccnc1,0.905
4,O=C(NC1CC(=O)N(C2CC2)C1)c1cccs1 (centres undefined),17.5
5,Cc1nn(C)c(C)c1S(=O)(=O)NCC1CCN(c2ccccn2)CC1,6.5
6,Cn1cc(C(=O)Nc2ccc3c(c2)CN(C(=O)C2CC2)CC3)nn1,4.59
7,COc1nn(C)cc1C(=O)NCC(OC)c1ccccc1C (centres undefined),-8.32
8,C[C@H]1C[C@H]2CN(S(=O)(=O)c3ccc(F)cc3)CC[C@H]2O1,1.79
9,c1cnc(N2CCCn3c(nnc3Cn3cccn3)C2)nc1,-1.58
10,CC(C)NC(=O)N1CCC(c2nnc3ccc(C(=O)N(C)C)cn23)C1 (centres undefined),8.79
11,O=S(=O)(Nc1cnn(C2CCOCC2)c1)c1ccc(F)c(F)c1,6.04
12,CCN(c1ccc(C(=O)NCCCN2CCCC2)cc1)S(=O)(=O)CC,-3.29
13,O=C(COCC(=O)N(c1ccccc1)c1ccccc1)N1CCCC1,10.9
14,Cc1noc(C)c1-c1cc(CCC2CN(C(=O)CN)CCO2)ncn1 (centres undefined),2.89
15,c1cnn(CC2CN(c3ncnc4c3CCC4)CCO2)c1 (centres undefined),31.2
16,FC(F)(F)CCN(Cc1ccon1)C1CCCC1,1.87
17,CC(=O)N1CCC(NC(=O)CN2CCCc3c(C)ccc(F)c32)CC1,-5.82
18,CN1CCN(CCOc2ccc(NC(=O)c3ccoc3)cc2)CC1,-2.09
19,O=C(c1sccc1Br)N1CCOCC1,-2.34
20,CC(=O)NCCCNC(=O)N(C)C(C)Cc1ccc(Cl)cc1 (centres undefined),0.866
21,CCn1c(C)cc(C(=O)N2CCC(NC(=O)c3cc(C)no3)CC2)c1C,-1.1

row,Compound,cytotoxicity at 10 µM [%]
1,CN(C)C(=O)c1cccc(CCNc2ccccc2S(C)(=O)=O)c1,11.5
2,CC1CCC(NC(=O)CNC2(c3cccc(Br)c3)CCOCC2)CC1 (centres undefined),2.94
3,Cc1ccccc1-c1noc(CN2CCC(c3ccn[nH]3)CC2)n1,1.98
4,COC(=O)CNC(=O)C1CCN(S(C)(=O)=O)CC1,2.91
5,Cc1nc(C)n(CC2CN(CCc3cccs3)CCO2)n1 (centres undefined),7.12
6,CSC1(CNc2ccc(Br)cn2)CCOCC1,-9.99
7,Cc1nc(C2(NCc3cccc(F)c3F)CCCCC2)no1,0.749
8,O=C(CCc1ccc(Br)cc1)NCCc1nnc[nH]1,2.7
9,O=S(=O)(N1CCCCC1)N1CCOC2(CCCC2)C1,-3.73
10,CC(C)NC(=O)C(C)S(=O)(=O)c1cc2c(cc1Cl)OCCO2 (centres undefined),-3.25
11,N#Cc1ccc(S(=O)(=O)Nc2ccccc2C#N)cn1,-2.93
12,CC(C)OCCC(=O)N(C)c1ccc(F)c(Cl)c1,-4.62
13,Cc1ccccc1CNC(=O)CNc1ccc(OC2CCOC2)cc1 (centres undefined),2.77
14,CCOc1ccc(C(=O)N(Cc2cnn(C)c2)C(C)C)cc1,13.4
15,Cn1ccc(C(=O)NCc2ccc(Cn3ccnc3)cc2)cc1=O,3.32
16,CC(C)(NS(C)(=O)=O)c1nc(-c2ccc(F)c(F)c2)no1,-1.49
17,CC(C)c1csc(C2CCCN(C(=O)c3ccc(=O)n(C)n3)C2)n1 (centres undefined),9.24
18,CCn1c(C)nnc1CN(C)C1CCN(Cc2cnc(C)cn2)C1 (centres undefined),14.6
19,COc1ccc(NC(=O)NC(C)c2nc[nH]n2)cc1 (centres undefined),-7.71
20,CSC(C)(C)CNC(=O)NCCC1CCN(C)CC1,22.3
21,CN1CCCC(CNC(=O)N2CCN(Cc3ccon3)CC2)C1 (centres undefined),15.5

row,Compound,cytotoxicity at 10 µM [%]
1,Cc1nn(C)c(C)c1C1COCCN1c1ncnc2sccc12 (centres undefined),2.84
2,CC(=O)N1CCC(C(=O)NCCN2CCC(C)CC2)CC1,12.8
3,O=C(Cc1ccccn1)N1C[C@H]2CCC[C@@]2(COc2ccccn2)C1,1.86
4,CCn1ncc2[nH]c(-c3cc4c(cc3OC)OCO4)nc21,-2.99
5,CCC1CCN(CCn2cnc3c(C)csc3c2=O)CC1,-6.94
6,COc1cccc(CN2CCCC3(CCN(C(CO)CO)C3)C2)c1 (centres undefined),-5.96
7,Cc1nn(CC(=O)N(C)Cc2nncn2C(C)C)c(=O)c2ccccc12,3.1
8,CCN1CCN(Cc2nc(Cc3ccccc3)n[nH]2)CC1,-9.34
9,Cc1ccc(C(=O)O)c(N2Cc3cnc(C(C)(C)C)nc3C2)n1,5.67
10,CN(C)CCNc1cc(-c2ncccc2Cl)c2cc[nH]c2n1,8.45
11,Cc1nc(N)sc1C(=O)N1CCCC(c2nccn2CCCN(C)C)C1 (centres undefined),-6.82
12,c1ncn(CC2CN(Cc3nc(C4CC4)no3)CCO2)n1 (centres undefined),-8.45
13,CC(NC(=O)NCCCN1CCCC1=O)c1nncn1C (centres undefined),-3.08
14,COc1cccc(-c2noc(CN3CCOCC3C)n2)c1 (centres undefined),-11.7
15,Cc1csc(CCNC(=O)NC(C)Cn2cccn2)n1 (centres undefined),-18
16,O=C(Cc1cccnc1)N1CCCC(n2cncn2)C1 (centres undefined),-13.1
17,OC(CN1CCC(c2ccn[nH]2)CC1)c1ccc(F)cc1F (centres undefined),-17.9
18,Cc1nccn1CC1CCCN1S(=O)(=O)Cc1cccc(F)c1 (centres undefined),-15.8
19,O=C(Nc1cccnc1N1CCCC1)C1CCS(=O)(=O)C1 (centres undefined),-13.1
20,CN(CCC(=O)N1CCc2sccc2C1)Cc1ccc2c(c1)OCCO2,-14.8
21,Cc1cnn(CC2CN(CC(=O)N(C)Cc3cnn(C)c3)CCO2)c1 (centres undefined),-18.4

row,Compound,cytotoxicity at 10 µM [%]
1,Cn1nc2c(cc1=O)CN(Cc1nc(-c3ccsc3)no1)CC2,-2.21
2,O=C(NCCCN1CCc2ccccc2C1)c1ccccc1Cl,-13
3,Cc1cn2c(n1)CCC(NC(=O)c1oc(Br)cc1C)C2 (centres undefined),-20.8
4,CC(C)C(NC(N)=O)C(=O)NCc1ccc(N2CCCC2)nc1 (centres undefined),-16.9
5,Cc1cccc(NC(=O)Cn2nc3ccccn3c2=O)c1C,-13.4
6,Cc1ccccc1OCC(=O)N1CCN(C2CCOC2=O)CC1 (centres undefined),-19.3
7,Cc1cnn(CCC(=O)N2CCCC(c3nc(C)c(C)s3)C2)c1 (centres undefined),-19.2
8,NC(=O)C1CCN(CCc2ccc(NC(=O)C3CCC3)cc2)CC1,-3.86
9,Cc1noc2ncc(C(=O)N(CC3CCOC3)C3CC3)cc12 (centres undefined),-6.64
10,Cc1nc(CNCC2CCCN2c2cccnn2)cs1 (centres undefined),-6.26
11,Cc1nn(C)c(Cl)c1C1CCCN1CCc1ccccn1 (centres undefined),4.6
12,O=C(c1cccc(CN2CCCC2)c1)N1CCCC(n2cncn2)C1 (centres undefined),-11.9
13,Cc1ccc(N2CCCC(NCc3ccncc3)C2)nn1 (centres undefined),2.55
14,CN1CCc2onc(Cn3cccc3)c2C1,7.25
15,CCN1CCOCC12CCN(C(=O)C1CCCC1)CC2,-0.272
16,COc1ccc(OCCNCc2c(C)nn(C)c2N(C)C)cc1,-6.63
17,O=C([C@@H]1CC[C@@H]2[C@@H](CCN2Cc2cccc(F)c2)O1)N1CCCCO1,-6.71
18,CC(C)N1CCN(c2ccc3ccc(C(=O)NC4CCCC4)cn23)CC1,1.26
19,CC1c2ncc(COc3cccnc3)n2CCN1C(=O)C1=CCCC1 (centres undefined),-2.59
20,CC(C)OCc1ncn2c1CN(Cc1cnn(C)c1)CCC2,6.13
21,O=C(CC1[C@H]2CN(Cc3ccc(F)cc3)C[C@@H]12)N1CCCC1 (some centres undefined),-0.744
